Measured values taken from ChEMBL document CHEMBL3244289, “Synthesis and antibacterial activity of 2'-substituted chelocardin analogues” (1979).
Active and inactive are the calls of the source. The rule behind the calls is not given here.

Columns and labels:
Staphylococcus aureus [1] = test: Antibacterial activity against Staphylococcus aureus 45 by two-fold agar dilution method; format: functional
Summary of the method: (§1)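 MIC determined by twofold serial dilution in brain-heart infusion agar. Values are reported in µg/mL.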

Staphylococcus aureus [2] = test: Antibacterial activity against Staphylococcus aureus Smith by two-fold agar dilution method; format: functional; summary of the method: as §1
Streptococcus pyogenes = test: Antibacterial activity against Streptococcus pyogenes C-203 by two-fold agar dilution method; format: functional; summary of the method: as §1
Enterococcus = test: Antibacterial activity against Enterococcus 89 by two-fold agar dilution method; format: functional; summary of the method: as §1
Escherichia coli = test: Antibacterial activity against Escherichia coli Juhl by two-fold agar dilution method; format: functional; summary of the method: as §1
Klebsiella pneumoniae = test: Antibacterial activity against Klebsiella pneumoniae 8045 by two-fold agar dilution method; format: functional; summary of the method: as §1
Pasteurella multocida = test: Antibacterial activity against Pasteurella multocida 10544 by two-fold agar dilution method; format: functional; summary of the method: as §1
Proteus vulgaris = test: Antibacterial activity against Proteus vulgaris by two-fold agar dilution method; format: functional; summary of the method: as §1
Proteus mirabilis [3] = test: Antibacterial activity against Proteus mirabilis by two-fold agar dilution method; format: functional; summary of the method: as §1
Salmonella typhi = test: Antibacterial activity against Salmonella typhi by two-fold agar dilution method; format: functional, Salmonella enterica subsp. enterica serovar Typhi; details: Salmonella enterica
Summary of the method: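 MIC in µg/mL by twofold serial agar dilution on brain-heart infusion agar.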

Pseudomonas aeruginosa = test: Antibacterial activity against Pseudomonas aeruginosa by two-fold agar dilution method; format: functional, organism-based; summary of the method: as §1
Proteus mirabilis [4] = test: Antibacterial activity against Proteus mirabilis infected in po dosed mouse assessed as protection against bacterial infection; format: functional
Summary of the method: (§2)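 Mice were challenged intraperitoneally with Proteus mirabilis, and compound was given by the line's route (oral or subcutaneous). The CD50 is the total dose in mg/kg that protects 50% of challenged mice.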

Proteus mirabilis [5] = test: Antibacterial activity against Proteus mirabilis infected in sc dosed mouse assessed as protection against bacterial infection; format: functional; summary of the method: as §2

Structure (SMILES) | MIC (Staphylococcus aureus [1]) [µg/mL] | MIC (Staphylococcus aureus [2]) [µg/mL] | MIC (Streptococcus pyogenes) [µg/mL] | MIC (Enterococcus) [µg/mL] | MIC (Escherichia coli) [µg/mL] | MIC (Klebsiella pneumoniae) [µg/mL] | MIC (Pasteurella multocida) [µg/mL] | MIC (Proteus vulgaris) [µg/mL] | MIC (Proteus mirabilis [3]) [µg/mL] | MIC (Salmonella typhi) [µg/mL] | Activity (Pseudomonas aeruginosa) | CD50 (Proteus mirabilis [4]) [mg/kg] | CD50 (Proteus mirabilis [5]) [mg/kg]
C/C(=N\N1CCN(C)CC1)C1=C(O)[C@H](N)[C@@H]2Cc3c(c(O)c4c(O)c(C)ccc4c3C)C(=O)[C@]2(O)C1=O.Cl | 6.2 | 6.2 | 3.1 | 12.5 | 6.2 | 3.1 | 0.78 | 6.2 | 6.2 | 3.1 | inactive | 25 | 12.5
CC(=O)NS(=O)(=O)c1ccc(/N=C(\C)C2=C(O)[C@H](N)[C@@H]3Cc4c(c(O)c5c(O)c(C)ccc5c4C)C(=O)[C@]3(O)C2=O)cc1.Cl | 6.2 | 3.1 | 3.1 | 12.5 | 6.2 | 1.56 | 0.78 | 3.1 | 6.2 | 1.5 | inactive | 100 | 6.25
COc1ccc(/N=C(\C)C2=C(O)[C@H](N)[C@@H]3Cc4c(c(O)c5c(O)c(C)ccc5c4C)C(=O)[C@]3(O)C2=O)cc1.Cl | 12.5 | 12.5 | 3.1 | 6.2 | 25 | 3.1 | 0.78 | 3.1 | 6.2 | 3.1 | inactive |  | 
C/C(=N\c1ccc(O)cc1)C1=C(O)[C@H](N)[C@@H]2Cc3c(c(O)c4c(O)c(C)ccc4c3C)C(=O)[C@]2(O)C1=O.Cl | 12.5 | 12.5 | 12.5 | 25 | 50 | 3.1 | 0.78 | 3.1 | 6.2 | 6.2 | inactive |  | 
C/C(=N\NC(=O)CC#N)C1=C(O)[C@H](N)[C@@H]2Cc3c(c(O)c4c(O)c(C)ccc4c3C)C(=O)[C@]2(O)C1=O.Cl | 50 | 50 | 50 | 50 | 50 | 12.5 | 1.56 | 12.5 | 12.5 | 12.5 | inactive |  | 
C/C(=N\N1CCN(CCO)CC1)C1=C(O)[C@H](N)[C@@H]2Cc3c(c(O)c4c(O)c(C)ccc4c3C)C(=O)[C@]2(O)C1=O.Cl | 12.5 | 6.2 | 3.1 | 6.2 | 6.2 | 1.56 | 0.39 | 3.1 | 3.1 | 1.56 | inactive | 100 | 25
C/C(=N\N1CCOC1=O)C1=C(O)[C@H](N)[C@@H]2Cc3c(c(O)c4c(O)c(C)ccc4c3C)C(=O)[C@]2(O)C1=O.Cl | 25 | 25 | 25 | 25 | 25 | 25 | 1.6 | 6.2 | 12.5 | 25 | inactive |  | 
C/C(=N\NC(N)=S)C1=C(O)[C@H](N)[C@@H]2Cc3c(c(O)c4c(O)c(C)ccc4c3C)C(=O)[C@]2(O)C1=O.Cl | 50 | 50 | 25 | 100 | 100 | 25 | 3.1 | 50 | 50 | 25 | inactive |  | 
C/C(=N\c1ccc(S(N)(=O)=O)cc1)C1=C(O)[C@H](N)[C@@H]2Cc3c(c(O)c4c(O)c(C)ccc4c3C)C(=O)[C@]2(O)C1=O.Cl | 6.2 | 3.1 | 3.1 | 6.2 | 6.2 | 1.56 | 0.2 | 1.56 | 3.1 | 0.7 | inactive | <25 | 6.25
C/C(=N\N1CCOCC1)C1=C(O)[C@H](N)[C@@H]2Cc3c(c(O)c4c(O)c(C)ccc4c3C)C(=O)[C@]2(O)C1=O.Cl | 12.5 | 12.5 | 12.5 | 12.5 | 25 | 6.2 | 0.78 | 6.2 | 12.5 | 3.1 | inactive |  | 
C/C(=N\Nc1ccccc1)C1=C(O)[C@H](N)[C@@H]2Cc3c(c(O)c4c(O)c(C)ccc4c3C)C(=O)[C@]2(O)C1=O.Cl | 6.2 | 6.2 | 6.2 | 12.5 | 50 | 12.5 | 0.78 | 50 | 50 | 25 | inactive |  | 
C/C(=N\c1ccc(Cl)cc1)C1=C(O)[C@H](N)[C@@H]2Cc3c(c(O)c4c(O)c(C)ccc4c3C)C(=O)[C@]2(O)C1=O.Cl | 6.2 | 6.2 | 6.2 | 25 | 25 | 3.1 | 0.39 | 1.56 | 3.1 | 3.1 | inactive |  | 
C/C(=N\NCCN(C)C)C1=C(O)[C@H](N)[C@@H]2Cc3c(c(O)c4c(O)c(C)ccc4c3C)C(=O)[C@]2(O)C1=O.Cl | 50 | 50 | 50 | 100 | 50 | 25 | 3.1 | 25 | 25 | 25 | inactive |  | 
CC(=O)C1=C(O)[C@H](N)[C@@H]2Cc3c(c(O)c4c(O)c(C)ccc4c3C)C(=O)[C@]2(O)C1=O.Cl [CETOCYCLINE HYDROCHLORIDE] | 6.2 | 3.1 | 3.1 | 6.2 | 6.2 | 3.1 | 0.39 | 1.56 | 1.56 | 1.5 | inactive | 200 | 12.5
C/C(=N\NC(=N)N)C1=C(O)[C@H](N)[C@@H]2Cc3c(c(O)c4c(O)c(C)ccc4c3C)C(=O)[C@]2(O)C1=O.Cl | 50 | 50 | 25 | 50 | 25 | 12.5 | 3.1 | 12.5 | 12.5 | 25 | inactive | 100 | 12.5
C/C(=N\c1ccccc1)C1=C(O)[C@H](N)[C@@H]2Cc3c(c(O)c4c(O)c(C)ccc4c3C)C(=O)[C@]2(O)C1=O.Cl | 12.5 | 12.5 | 12.5 | 25 | 25 | 12.5 | 1.56 | 6.2 | 6.2 | 6.2 | inactive |  | 
C/C(=N\N(C)C)C1=C(O)[C@H](N)[C@@H]2Cc3c(c(O)c4c(O)c(C)ccc4c3C)C(=O)[C@]2(O)C1=O.Cl | 12.5 | 12.5 | 6.2 | 6.2 | 12.5 | 6.2 | 0.78 | 6.2 | 6.2 | 3.1 | inactive |  | 
C/C(=N\c1ccc(C)cc1)C1=C(O)[C@H](N)[C@@H]2Cc3c(c(O)c4c(O)c(C)ccc4c3C)C(=O)[C@]2(O)C1=O.Cl | 12.5 | 12.5 | 6.2 | 25 | 25 | 6.2 | 0.39 | 6.2 | 6.2 | 3.1 | inactive |  | 
CC(=O)N/N=C(\C)C1=C(O)[C@H](N)[C@@H]2Cc3c(c(O)c4c(O)c(C)ccc4c3C)C(=O)[C@]2(O)C1=O.Cl | 12.5 | 12.5 | 6.2 | 12.5 | 12.5 | 6.2 | 0.78 | 6.2 | 6.2 | 6.2 | inactive | 50 | 25
C=CCNC(=O)N/N=C(\C)C1=C(O)[C@H](N)[C@@H]2Cc3c(c(O)c4c(O)c(C)ccc4c3C)C(=O)[C@]2(O)C1=O.Cl | 25 | 25 | 12.5 | 50 | 25 | 6.2 | 0.78 | 12.5 | 6.2 | 12.5 | inactive |  | 
